Screening data from PubChem BioAssay.
Rows were chosen to be rich in hits. Some 4% of all compounds tested hit in one or more screens of this group.
Arr AP2 block – human beta-arrestin and AP2 interaction inhibition. FITC-arrestin peptide / GST-AP2 beads, flow cytometry; AP2 beta2 appendage carries R879A mutation. inhibition, % at 10 µM. 340,000 compounds, 0.31% hits. AID 504490;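 active means inhibition above a set limit, near 3 SD of compounds lacking own fluorescence, cut at about 54% in these data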;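 further: plate controls were DMSO wells for no effect and 5 µM unlabelled arrestin peptide for full effect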
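System: GST-tagged AP2 beta2-adaptin appendage (R879A) on 4 µm glutathione beads / Reagent: FITC-arrestin peptide, 50 nM / Detection: HyperCyt-sampled flow cytometry, FL1 channel, ex 488/em 535 nm / Timing: 12 min plus 1 h, RT / Buffer or medium: PBS plus Tween 20 (0.05%) and BSA (0.1%)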
H9c2 protect – protects H9c2 cardiomyocytes from peroxide injury | protection from H2O2 cell death, % at 20 µM | AID 588492 | H2O2 injury protection, ATPLite, 2 h | 360,000 compounds, 0.63% hits;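 active means compounds giving at least 50% protection of heart cells from peroxide-induced death in the single-dose screen, raw or plate-pattern-corrected value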;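 further: 0% = DMSO wells with peroxide and 100% = DMSO wells without peroxide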
FAS-TE inh – FAS thioesterase (human) inhibition; AID 602261; recombinant FAS-TE, OMFH fluorogenic substrate, fluorescence endpoint; 360,000 compounds, 0.67% hits; inhibition, % at 15 µM; P49327;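 active means compounds whose normalised, plate-corrected inhibition of enzyme fluorescence in the single-dose primary screen is 50% or more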;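 further: 0% = DMSO with enzyme and 100% = substrate without enzyme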
NR3A LBD binder – modulators (binders) of human NR3A ligand-binding domain; Tm shift relative to glycine control, % at 25 µM; NR3A LBD differential scanning fluorimetry, Tm shift; 0% = protein alone, 100% = glycine-bound protein; 340,000 compounds, 2.5% hits;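 active means melting temperature shift of at least 10% of the positive control shift, at one fixed dose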
iPSC survival up – increases survival of single human iPS cells; hiPSC single-cell survival, ATPlite luminescence; 100% = ROCK inhibitor wells, 0% = DMSO; survival enhancement, % at 20 µM; 360,000 compounds, 0.044% hits; in the data active means survival enhancement above about 18%;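 further: cells exposed to compounds for 16 hours before the ATP read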
SENP1 inh – blocks the human SENP1 SUMO protease catalytic domain. Q9P0U3. recombinant SENP1 catalytic domain, CyPet-SUMO1-YPet FRET cleavage. inhibition, % at 10 µM. 360,000 compounds, 0.21% hits. AID 624204;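 active means inhibition at least 30% at 10 µM, raw YFP signal under a set limit, fluorescence ratio 0.5 to 1.5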;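 further: 0% = enzyme with DMSO and 100% = no enzyme wells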
Target sequence (Q9P0U3 419-644 limits assumed): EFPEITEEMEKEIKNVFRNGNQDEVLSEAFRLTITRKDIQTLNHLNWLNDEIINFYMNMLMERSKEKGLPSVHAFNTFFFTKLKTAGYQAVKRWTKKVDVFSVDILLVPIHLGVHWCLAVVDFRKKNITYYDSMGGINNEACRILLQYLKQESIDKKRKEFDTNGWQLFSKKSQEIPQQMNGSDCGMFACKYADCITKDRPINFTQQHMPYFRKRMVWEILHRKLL
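Compound: 10 µM single point, 0.5% DMSO; Test system: hSENP1 catalytic domain, recombinant; Timing: 50 min reaction at room temperature; Technique: FRET, CFP and YFP emission; Control set: no-enzyme wells low, DMSO-plus-enzyme wells high control.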
FAS-TE inh conf – FAS thioesterase (human) inhibition, confirmation; shares compounds with FAS-TE inh; recombinant FAS-TE, OMFH fluorogenic substrate, fluorescence; inhibition, % at 15 µM; 2,300 compounds, 45% hits; AID 624325;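 active means compounds inhibiting the enzyme by at least 50% at 15 µM in any one of the replicates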;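 further: 0% = enzyme with DMSO only and 100% = wells lacking enzyme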
Numbers without * were called inactive; · = not tested or not shown.

SMILES	Arr AP2 block	H9c2 protect	FAS-TE inh	NR3A LBD binder	iPSC survival up	SENP1 inh	FAS-TE inh conf
Cc1cccc(-c2cnc(C(O)Cc3ccccc3)[nH]2)c1 (centres undefined)	·	3	-2	·	-2	2	·
CC(C)(CNC(=O)c1ccc([N+](=O)[O-])c(Cl)c1)CNC(=O)c1ccc([N+](=O)[O-])c(Cl)c1	23	-32	56*	3	6	0	63*
COc1ccc(/C=N/Nc2nc(Nc3ccccc3)nc(N3CCCCC3)n2)c(OC)c1	-14	-7	50*	-6	1	4	23
Cc1ccc(S(=O)(=O)N2CCN(C(=O)c3ccc(N4CCC(C)CC4)c([N+](=O)[O-])c3)CC2)cc1	6	-14	54*	-1	1	1	14
O=C(C(O)c1ccccc1)N1CCN(S(=O)(=O)c2ccc(C(F)(F)F)cc2)CC1 (centres undefined)	·	·	·	·	·	2	·
O=C(C[n+]1cccc(C(=O)Nc2ccccc2)c1)c1ccccc1	·	·	-4	·	-1	-5	·
Cn1c(=NC(=O)c2ccc(S(=O)(=O)N3CCCc4ccccc43)cc2)sc2cc(S(C)(=O)=O)ccc21	28	-7	83*	-2	-1	4	11
Cc1ccc(-c2csc3nc[nH]c(=O)c23)cc1	14	-4	-4	0	0	-1	·
CN1CCN(c2ncnc3c2ncn3[C@H]2CN(Cc3cccnc3)C[C@@H](CO)O2)CC1	·	5	-8	·	0	2	·
CCOC1=C2CN(S(=O)(=O)c3ccc(C)cc3)C(c3cccc(Cl)c3)CC2NC(c2ccccc2)C1 (centres undefined)	·	·	·	·	·	2	·
CCCC(=O)Nc1ccc(C(N)=O)cc1	-8	0	0	0	0	3	·
COc1cccc(C(=O)Nc2ccc3c(c2)OC[C@H](C)N(C(=O)C2CCCC2)C[C@@H](C)[C@@H](OC)CN(C)C3=O)c1	·	·	·	·	·	3	·
Cc1ccccc1S(=O)(=O)N1C[C@H]2[C@H]3C(=O)N(C4CCCCC4)C(=O)[C@H]3CC(=O)[C@H]2[C@@H]1c1ccc(Cl)cc1	·	1	73*	·	-1	0	23
C[C@@]12C(=O)Nc3ccc(Br)cc3C(=O)N1[C@H]1c3cc(Br)ccc3OC[C@@H]1[C@@H]2c1ccccc1	-2	0	64*	0	0	-3	23
C=CCn1cc(C(=O)NCc2ccco2)c(=O)c2cc(S(=O)(=O)N3CCCCCC3)ccc21	19	0	61*	1	0	1	70*
COc1cc(/C=C/c2ccc3cccc([N+](=O)[O-])c3n2)ccc1OCC(=O)O	-5	-12	-1	2	-1	15	·
COC(=O)[C@@]1(Cc2ccc(F)cc2)[C@H]2c3cc(C(=O)N(C)C)n(CCc4ccc(OC)c(Br)c4)c3C[C@H]2CN1C(=O)c1ccccc1	-5	3	81*	1	-1	-6	1
COc1ccc(CCNC(=O)c2cc3cc(Cl)ccc3nc2N)cc1OC	·	·	3	·	0	-122	·
CN(CC1CCCN(CCc2ccccc2F)C1)C(=O)c1cc2ccccc2o1 (centres undefined)	·	4	-1	·	-2	-15	·
COc1ccc(NC(=S)N2CCN(c3ccc4c(c3)C3CCN(C(=O)OCc5ccccc5)C4C3)CC2)c(OC)c1 (centres undefined)	·	-6	57*	·	0	2	11
CCOC(=O)C1=C(CC)OC(N)=C(C#N)C1c1ccsc1 (centres undefined)	6	-2	-7	-4	2	-5	·
COc1ccc(C(=O)/C(C#N)=N/Nc2ccc([N+](=O)[O-])cc2)cc1	3	-23	59*	17*	0	17	19
CCOC1=C2CN(S(=O)(=O)c3ccccc3)[C@H](c3ccccc3)C[C@H]2n2c(=O)n(-c3ccccc3)c(=O)n2C1	·	4	80*	·	-1	2	13
Cc1cc2c(=O)oc(-c3ccccc3Br)nc2s1	12	-3	59*	2	0	3	65*
COc1ccc([C@H]2CC(=O)C=C(c3ccc(C)c([N+](=O)[O-])c3)C2)cc1	3	-9	76*	2	1	1	81*
SMILES	Arr AP2 block	H9c2 protect	FAS-TE inh	NR3A LBD binder	iPSC survival up	SENP1 inh	FAS-TE inh conf
O=C(C[C@@H]1C/C=C\C[C@H](Cc2ccc(F)cc2)C(=O)OCCNC1=O)N[C@H](CO)Cc1ccccc1	2	-5	-12	-1	-2	2	·
COCCNC(=O)C1(C)CCN(Cc2cccc(Oc3ccccc3)c2)C1 (centres undefined)	·	-6	-6	·	-2	1	·
Cc1ccc(NC(=O)c2nc[nH]c2C(=O)Nc2ccc(C)cc2)cc1	24	-4	-8	-14	2	0	·
CCOc1ccc(-n2c(SCC(=O)Nc3ccc4c(c3)OCCO4)nc3c(c2=O)SCC3)cc1	-7	14	62*	-6	-1	-3	25
COc1ccccc1-n1c2nc3ccccc3nc2c2c(=O)n(-c3cc(C)cc(C)c3)cnc21	10	-7	92*	-2	0	-5	33
COc1cc(S(=O)(=O)Nc2ccc(C)cc2)ccc1N=Cc1c(C)[nH]n(-c2ccc(C)cc2)c1=O	-10	-12	77*	28*	-1	8	11
COc1ccc(OCCN(C)C(=O)c2cccc(S(=O)(=O)N(C)c3ccccc3)c2)cc1	6	3	14	1	1	1	·
O=C(c1cc2cc([N+](=O)[O-])ccc2oc1=O)N1CCN(C2CCCCC2)CC1	-12	-2	61*	0	-1	0	47*
C[C@@]12C(=O)Nc3ccccc3C(=O)N1[C@H]1c3cc(Br)ccc3OC[C@@H]1[C@@H]2c1ccccc1	-1	8	92*	-1	-2	-2	47*
O=C1C2(CCC13COC(c1ccc(O)cc1)OC3)COC(c1ccc(O)cc1)OC2 (centres undefined)	-1	-2	-6	2	1	0	·
C#CCN(C[C@H]1[C@H](OC(=O)Nc2cccs2)[C@H](OC(=O)Nc2cccs2)C[C@H]2C(=O)N(c3ccccc3)C(=O)[C@@H]12)S(=O)(=O)c1ccc(C)cc1	·	13	54*	·	4	0	16
CCOC(=O)C1(C)CCCN(C(=O)c2cccc(C#N)c2)C1 (centres undefined)	·	7	-7	·	-4	1	·
CCOc1ccc(NC(=O)CN2CCN(c3ccc(F)cc3)CC2)cc1S(=O)(=O)N1CCCC1	·	1	8	·	0	-1	·
